Compound activity deposited in PubChem by The Scripps Research Institute Molecular Screening Center.
Compounds with a hit are over-represented: about 1.9% of the library has one in this group of screens.
CHRM4 agonist = agonists of human muscarinic M4 receptor (CHRM4); CHO-K1 hM4/Gqi5, Fluo-8 calcium fluorescence; vehicle 0%, full acetylcholine response 100%; activation, % at 3 µM; 360,000 tested, 0.14% active; AID 624127;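 active = activation above the run mean over all test wells plus 3 SD, cut at about 32% in these data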;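 note: peak over basal fluorescence ratio per well then scaled between controls; 0% = DMSO wells and 100% = acetylcholine at EC100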
Target sequence (P08173 whole entry, looked up): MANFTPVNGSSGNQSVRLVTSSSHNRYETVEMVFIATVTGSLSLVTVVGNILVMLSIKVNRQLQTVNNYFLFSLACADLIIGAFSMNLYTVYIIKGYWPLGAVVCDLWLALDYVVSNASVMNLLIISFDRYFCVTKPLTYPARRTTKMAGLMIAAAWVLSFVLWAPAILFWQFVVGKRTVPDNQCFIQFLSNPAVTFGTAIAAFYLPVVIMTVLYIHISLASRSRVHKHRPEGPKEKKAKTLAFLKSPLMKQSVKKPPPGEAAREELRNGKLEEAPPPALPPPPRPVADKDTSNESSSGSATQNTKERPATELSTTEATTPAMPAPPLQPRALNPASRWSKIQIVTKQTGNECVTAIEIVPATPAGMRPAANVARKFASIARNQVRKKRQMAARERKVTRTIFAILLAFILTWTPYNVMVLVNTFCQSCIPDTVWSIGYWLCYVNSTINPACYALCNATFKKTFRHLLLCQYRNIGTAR
CHRM5 antagonist = CHRM5 antagonism in calcium assay; P08912; CHO-hM5 cells, Fluo-8 calcium fluorescence, ACh EC80; inhibition, % at 3 µM; 360,000 tested, 0.59% active; AID 624040;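 active = inhibition above a per-plate cutoff, the mean of that plate's test compounds plus 3 SD, cut at about 27% in these data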;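 note: 0% = acetylcholine EC80 with DMSO and 100% = DMSO without agonist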
CHRM4 PAM = positive allosteric modulators of human muscarinic M4 receptor | CHO-K1 hM4/Gqi5, Fluo-8 calcium fluorescence, ACh EC20; 0% = ACh EC20, 100% = maximal ACh | activation, % at 3 µM | 360,000 tested, 0.4% active;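 active = activation above its plate's cutoff, the mean activation of sample wells plus 3 SD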
M4 antag = blocks acetylcholine activation of human M4 receptor; P08173; CHO-hM4 cells, ACh EC80, Fluo-8 calcium fluorescence; inhibition, % at 3 µM; 360,000 tested, 0.73% active;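 active = inhibition above its plate's cutoff, the mean inhibition of sample wells plus 3 SD, cut at about 27% in these data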;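 note: 0% = acetylcholine EC80 with DMSO and 100% = DMSO without agonist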
M5 PAM = CHRM5 positive allosteric modulation | CHO-K1 hM5, Fluo-8 calcium, ACh EC20 PAM; 0% = ACh EC20, 100% = ACh EC100 | activation, % at 3 µM | 360,000 tested, 0.3% active | P08912;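 active = activation above the run cutoff, the mean activation of all test compounds plus 3 SD, cut at about 18% in these data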
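Probe or stimulus: acetylcholine, EC20 level; Assay system: human M5 receptor in CHO-K1 cells; Schedule: compound preincubation 140 s before EC20 acetylcholine addition; Technique: intracellular calcium via Fluo-8 fluorescence; Dosing: single-point, 3 µM nominal; Read-out basis: percent activation from peak-over-basal fluorescence ratio, scaled EC20-to-EC100 acetylcholine; Repeats: one well per compound, no replicates.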
CHRM5 agonist = agonists of human muscarinic M5 receptor (CHRM5); P08912; activation, % at 3 µM; 360,000 tested, 0.19% active; CHO-K1 hM5 cells, Fluo-8 calcium fluorescence; 0% DMSO wells, 100% maximal acetylcholine response;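 active = activation above the run's mean over test compounds plus 3 SD, cut at about 23% in these data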;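 note: signal is peak over basal fluorescence ratio across the kinetic read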
* hit, by the source's call; ! = not confirmed by another sample.

SMILES	CHRM4 agonist	CHRM5 antagonist	CHRM4 PAM	M4 antag	M5 PAM	CHRM5 agonist
O=C1CCC(=O)N1c1ccc(NC2CCN(Cc3ccccc3)CC2)c([N+](=O)[O-])c1	0	5	-24	8	-1	-19
CCn1ncc(S(=O)(=O)NCc2ccccc2Cl)c1C	1	23	-7	11	-7	-4
Cc1snc(SCc2ccc(F)cc2)c1C#N	-1	-4	18*	-11	2	-3
Cc1cccc(CS(=O)(=O)c2ncc(Cl)c(C(=O)NCc3ccc4c(c3)OCO4)n2)c1	5	12	-16	33*	1	-4
CN(C)CCCOC(=O)C1c2ccccc2Oc2ccccc21	1	97*	-17	95*	-26	-11
On1ccccc1=S	3	23	0	31*	-2	3
Oc1cccc(C(O)CNCc2ccc(OCc3ccc(Cl)cc3Cl)cc2)c1 (stereo not drawn)	9	-2	1	11	-4	2
COC(=O)N1CCCCC1c1cc(C(=O)Nc2ccc(OC)cc2C)no1 (stereo not drawn)	2	-2	-1	-10	0	0
C[C@H](CO)N1C[C@H](C)[C@@H](CN(C)Cc2ccc(O)cc2)OCc2cnnn2CCCC1=O	-1	4	7	-2	2	-1
Cc1cccc(C)c1NC(=O)C(c1ccc(C(F)(F)F)cc1)n1c(=O)c(-c2ccccc2)nc2ccccc21 (stereo not drawn)	3	-9	4	0	11	-2
O=C(Nc1ccccc1)Nc1cccc(C(F)(F)F)c1	16	40*	-12	3	-17	4
CCC(C)N(CCNC(=O)CC1Oc2ccccc2NC1=O)C1CCCCC1 (stereo not drawn)	0	9	-14	45*	-10	-6
O=C(NCc1ccncc1)C(=O)N/N=C/c1ccc(OCc2ccccc2)cc1	1	-7	2	-10	6	-3
O=C(CCNS(=O)(=O)c1ccccc1)NCC1CCCCC1	1	2	21*	0	-4	2
O=C(O)/C=C/c1ccc([N+](=O)[O-])o1	2	-3	2	-1	2	2
O=c1[nH]c(-c2ccccc2Cl)nc2c1sc(=S)n2-c1ccccc1	1	1	6	2	-1	-2
CCCc1c(C(=O)N/N=C/C(C)=C/c2ccco2)nnn1-c1nonc1N	2	3	8	-7	2	-2
CCN1CCN(Cc2ccc(C(=O)Nc3ccc(C)c(NCc4cnc(NC(=O)OC)cn4)c3)cc2C(F)(F)F)CC1	0	5	-4	33*!	-5	-3
CCOC(=O)c1oc2ccc(Cl)cc2c1NC(C)=O	2	8	20*	-9	1	-1
COC(=O)Cc1[nH]c(=S)[nH]c1C(=O)OC	2	5	33*	-4	7	-1
CC(OC(=O)c1ccc(Cl)c([N+](=O)[O-])c1)C(=O)N1CCN(Cc2ccccc2)CC1 (stereo not drawn)	7	-2	-1	3	-3	0
CCc1ccc(OC2(C)CCN(Cc3ccccc3OC(F)F)C2)cc1 (stereo not drawn)	-1	9	-4	6	-2	0
COc1cccc(OC)c1OCCCNC1CCCC1	0	-7	-3	-9	16	-13
Cc1nnc(SCc2c(Cl)cccc2[N+](=O)[O-])s1	2	2	13	-5	20*	8
O=S(=O)([O-])CCC[N+]1(CC#Cc2ccccc2)CCCCC1	0	1	0	-9	5	4
SMILES	CHRM4 agonist	CHRM5 antagonist	CHRM4 PAM	M4 antag	M5 PAM	CHRM5 agonist
FC(F)(F)c1cc(Cl)c2nc(-c3ccco3)c(Cc3ccccc3C(F)(F)F)n2c1	4	2	-9	45*	5	4
Cc1ccc(S(=O)(=O)Nc2ccccc2N2CCOCC2)cc1	2	-12	0	-6	6	-2
N#Cc1ccccc1OCC(=O)OCC(=O)N1CCCC1	-1	16	4	2	-6	2
CC1=C(C)CS(=O)N(S(=O)(=O)c2ccc(Cl)cc2)C1 (stereo not drawn)	10	3	-15	48*	5	25*
O=C(NCCCn1ccnc1)C(=O)NC1CCCCC1	0	0	10	-1	19*	-1
O=C(CNC(c1ccccc1)c1ccccc1)NCc1ccccc1Cl	17	13	-6	12	-14	-1
CC(Sc1ccsc1[N+](=O)[O-])C(=O)N1CCN(c2ccccn2)CC1 (stereo not drawn)	7	15	-2	-5	-11	-5
Cc1ccc(NC(=O)C2CCN(c3ncnc4sc(C)c(C)c34)CC2)cc1S(=O)(=O)N(C)C	14	0	-14	-1	-14	-2
CCNC(=O)c1ccc(CSc2nc3ccccc3s2)cc1	16	34*	-8	-3	-12	-1
CN1CCC(=NNC(=O)C(=O)Nc2cccc(Br)c2)CC1	1	32*	0	-2	-15	1
COc1cc(C(C)=O)ccc1OCC(=O)Nc1ccc(C)c(S(=O)(=O)N2CCCCCC2)c1	27	32*	-13	18	-39	5
CCCOc1ccc(Br)cc1/C=N/NC(=O)c1cc(OC)c(OC)c(OC)c1	3	-4	28*	16	4	-2
N/C(=N\OC(=O)c1cccc([N+](=O)[O-])c1)c1cccnc1	5	6	25*	-3	-4	1
COc1cccc(CNc2nc(NCC3CC3)nc3ccsc23)c1	21	31*	-13	8	-16	4
CCCCNc1c(-c2ccc(OC)c(SC(C)CC)c2)nc2cc(C)ccn12 (stereo not drawn)	12	8	-11	31*!	-22	-4
CC1CCC(C(C)C)C(OCC[N+](C)(C)C)C1 (stereo not drawn)	1	99*	-36	99*	-20	-7
CN(C)c1ccc(/C=C/C(=O)c2cccnc2)cc1	39*	26	-15	16	-28	107*
COc1ccc(NC(=O)N(C)[C@H]2C[C@H]3c4[nH]c5ccc(-c6ccc(OC)cc6)cc5c4CCN3C[C@H]2[C@H](C)O)cc1	5	5	-1	4	-3	-2
Cc1cccc(NC(=O)c2sc3nc(-c4ccc(F)cc4)cn3c2C)n1	4	32*	-7	0	-18	-7
